According to ChEMBL document CHEMBL3425484, “Novel N-benzenesulfonyl sophocarpinol derivatives as coxsackie B virus inhibitors” (ACS Med Chem Lett, 2015):

How the values were obtained:
[1] = Cytotoxicity against african green monkey Vero cells assessed as inhibition of cell growth after 24 hrs by CPE assay; assay type: cell-based; settings: chlorocebus sabaeus, read-out: TC50
Coxsackievirus = test: Antiviral activity against Coxsackievirus B3 infected in african green monkey Vero cells assessed as reduction in viral-induced cytopathic effect; assay type: functional, organism-based
In short: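 Vero (African green monkey kidney) cells were infected with the CVB subtype and scored by viral cytopathogenic effect (CPE) reduction, with ribavirin as the positive control. IC50 is the concentration that inhibits CVB growth by 50%.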

[2] = Selectivity index, ratio of TC50 for african green monkey Vero cells to IC50 for Coxsackievirus B3 infected in african green monkey Vero cells; assay type: toxicity, cell-based; settings: read-out: Selectivity Index
In short: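 SI is calculated as TC50 (50% inhibition of Vero cell growth) divided by IC50 (50% inhibition of the respective CVB subtype's growth, from the CPE assay in Vero cells, ribavirin as positive control).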

Compound	CC50 at 24 h [1] [µM]	IC50 (Coxsackievirus) [µM]	selectivity ratio [2]
N#Cc1ccccc1S(=O)(=O)N1C[C@@H]2CCCN3CCC[C@@H]([C@H]23)[C@H]1/C=C/CC(=O)O	466	22.7	20.5
N#Cc1cccc(S(=O)(=O)N2C[C@@H]3CCCN4CCC[C@@H]([C@H]34)[C@H]2/C=C/CC(=O)O)c1	466	13.1	35.5
O=C(O)C/C=C/[C@@H]1[C@H]2CCCN3CCC[C@@H](CN1S(=O)(=O)c1ccc(C(F)(F)F)cc1)[C@@H]23	1470	33.7	43.6
O=C(O)C/C=C/[C@@H]1[C@H]2CCCN3CCC[C@@H](CN1S(=O)(=O)c1ccccc1C(F)(F)F)[C@@H]23	393	11.1	35.4
COC(=O)C/C=C/[C@@H]1[C@H]2CCCN3CCC[C@@H](CN1S(=O)(=O)c1cccc(C#N)c1)[C@@H]23	72.4	7.3	9.9
COC(=O)C/C=C/[C@@H]1[C@H]2CCCN3CCC[C@@H](CN1S(=O)(=O)c1ccccc1C#N)[C@@H]23	80.3	8.92	9
COC(=O)C/C=C/[C@@H]1[C@H]2CCCN3CCC[C@@H](CN1S(=O)(=O)c1ccccc1C(F)(F)F)[C@@H]23	38.1	11.9	3.2
N#Cc1ccccc1S(=O)(=O)N1C[C@@H]2CCCN3CCC[C@@H]([C@H]23)[C@H]1C/C=C/C(=O)O	466	> 155	
N#Cc1ccc(S(=O)(=O)N2C[C@@H]3CCCN4CCC[C@@H]([C@H]34)[C@H]2C/C=C/C(=O)O)cc1	> 466	29.9	> 15.7
O=C(O)/C=C/C[C@@H]1[C@H]2CCCN3CCC[C@@H](CN1S(=O)(=O)c1ccccc1C(F)(F)F)[C@@H]23	424	27.2	15.6
COC(=O)C/C=C\[C@@H]1[C@H]2CCCN3CCC[C@@H](CN1S(=O)(=O)c1ccccc1C#N)[C@@H]23	289	4.21	68.7
COC(=O)C/C=C\[C@@H]1[C@H]2CCCN3CCC[C@@H](CN1S(=O)(=O)c1ccc(C#N)cc1)[C@@H]23	292	8.04	36.3
COC(=O)C/C=C\[C@@H]1[C@H]2CCCN3CCC[C@@H](CN1S(=O)(=O)c1cccc(C(F)(F)F)c1)[C@@H]23	198	2.24	88.3
COC(=O)C/C=C\[C@@H]1[C@H]2CCCN3CCC[C@@H](CN1S(=O)(=O)c1ccc(C(F)(F)F)cc1)[C@@H]23	54.7	8.17	6.7
COC(=O)C/C=C\[C@@H]1[C@H]2CCCN3CCC[C@@H](CN1S(=O)(=O)c1ccccc1[N+](=O)[O-])[C@@H]23	481	5.23	92.1
COC(=O)C/C=C\[C@@H]1[C@H]2CCCN3CCC[C@@H](CN1S(=O)(=O)c1cccc([N+](=O)[O-])c1)[C@@H]23	112	9.24	12.1
COC(=O)C/C=C\[C@@H]1[C@H]2CCCN3CCC[C@@H](CN1S(=O)(=O)c1ccc([N+](=O)[O-])cc1)[C@@H]23	186	7.02	26.4
COC(=O)C/C=C\[C@@H]1[C@H]2CCCN3CCC[C@@H](CN1S(=O)(=O)c1cc(Br)c(Br)s1)[C@@H]23	21.1	1.19	17.7
N#Cc1ccccc1S(=O)(=O)N1C[C@@H]2CCCN3CCC[C@@H]([C@H]23)[C@H]1/C=C\CC(=O)O	430	27.6	15.6
N#Cc1cccc(S(=O)(=O)N2C[C@@H]3CCCN4CCC[C@@H]([C@H]34)[C@H]2/C=C\CC(=O)O)c1	745	17.4	42.7

Compound	CC50 at 24 h [1] [µM]	IC50 (Coxsackievirus) [µM]	selectivity ratio [2]
N#Cc1ccc(S(=O)(=O)N2C[C@@H]3CCCN4CCC[C@@H]([C@H]34)[C@H]2/C=C\CC(=O)O)cc1	745	52.4	14.2
O=C(O)C/C=C\[C@@H]1[C@H]2CCCN3CCC[C@@H](CN1S(=O)(=O)c1ccc(C(F)(F)F)cc1)[C@@H]23	272	18.6	14.7
O=C(O)C/C=C\[C@@H]1[C@H]2CCCN3CCC[C@@H](CN1S(=O)(=O)c1ccccc1[N+](=O)[O-])[C@@H]23	595	16.2	36.8
O=C(O)C/C=C\[C@@H]1[C@H]2CCCN3CCC[C@@H](CN1S(=O)(=O)c1cccc([N+](=O)[O-])c1)[C@@H]23	445	63.6	7
O=C(O)C/C=C\[C@@H]1[C@H]2CCCN3CCC[C@@H](CN1S(=O)(=O)c1ccc([N+](=O)[O-])cc1)[C@@H]23	309	49.8	6.2
O=C(O)C/C=C\[C@@H]1[C@H]2CCCN3CCC[C@@H](CN1S(=O)(=O)c1cc(Br)c(Br)s1)[C@@H]23	191	53.1	3.6
N#Cc1cccc(S(=O)(=O)N2C[C@@H]3CCCN4CCC[C@@H]([C@H]34)[C@H]2/C=C\CCO)c1	148	5.47	27
O=S(=O)(c1cccc(C(F)(F)F)c1)N1C[C@@H]2CCCN3CCC[C@@H]([C@H]23)[C@H]1/C=C\CCO	93.5	15	6.2
O=S(=O)(c1ccc(C(F)(F)F)cc1)N1C[C@@H]2CCCN3CCC[C@@H]([C@H]23)[C@H]1/C=C\CCO	93.5	4.17	22.4
O=[N+]([O-])c1ccc(S(=O)(=O)N2C[C@@H]3CCCN4CCC[C@@H]([C@H]34)[C@H]2/C=C\CCO)cc1	265	17	15.6
COC(=O)CCC[C@@H]1[C@H]2CCCN3CCC[C@@H](CN1S(=O)(=O)c1cccc(C#N)c1)[C@@H]23	288	11.7	24.6
COC(=O)CCC[C@@H]1[C@H]2CCCN3CCC[C@@H](CN1S(=O)(=O)c1ccc(C(F)(F)F)cc1)[C@@H]23	73.4	2.54	28.9
COC(=O)CCC[C@@H]1[C@H]2CCCN3CCC[C@@H](CN1S(=O)(=O)c1ccccc1[N+](=O)[O-])[C@@H]23	399	23.9	16.7
COC(=O)CCC[C@@H]1[C@H]2CCCN3CCC[C@@H](CN1S(=O)(=O)c1cccc([N+](=O)[O-])c1)[C@@H]23	68.9	3.51	19.7
N#Cc1cccc(S(=O)(=O)N2C[C@@H]3CCCN4CCC[C@@H]([C@H]34)[C@H]2CCCC(=O)O)c1	428	82.3	5.2
O=C(O)CCC[C@@H]1[C@H]2CCCN3CCC[C@@H](CN1S(=O)(=O)c1ccc(C(F)(F)F)cc1)[C@@H]23	392	75.4	5.2
O=C(O)CCC[C@@H]1[C@H]2CCCN3CCC[C@@H](CN1S(=O)(=O)c1ccccc1[N+](=O)[O-])[C@@H]23	410	78.9	5.2
N#Cc1cccc(S(=O)(=O)N2C[C@@H]3CCCN4CCC[C@@H]([C@H]34)[C@H]2CCCCO)c1	147	11.3	13
O=S(=O)(c1ccc(C(F)(F)F)cc1)N1C[C@@H]2CCCN3CCC[C@@H]([C@H]23)[C@H]1CCCCO	233	6.55	35.5
